# Measurements published in ChEMBL document CHEMBL4425133, “Discovery and Pharmacokinetic and Pharmacological Properties of the Potent and Selective MET Kinase Inhibitor 1-{6-[6-(4-Fluorophenyl)-[1,2,4]triazolo[4,3-b]pyridazin-3-ylsulfanyl]benzothiazol-2-yl}-3-(2-morpholin-4-ylethyl)urea (SAR125844)” (J Med Chem, 2016).
# Values joined by “and” are separate entries in the source; they are usually repeats but may differ in a detail not shown here. Equal entries are not always repeated. Active and inactive are the calls of the source. No cut-off for these calls is given here.
# Tests used:
# [1] = biological target: T1, Hepatocyte growth factor receptor (Homo sapiens, UniProt P08581); test: Inhibition of wild type phosphorylated MET (unknown origin) pre-incubated for 30 mins before biotinylated poly(glutamate-alanine-tyrosine) peptide addition and measured after 5 mins by HTRF assay
# T1 sequence (P08581 whole entry): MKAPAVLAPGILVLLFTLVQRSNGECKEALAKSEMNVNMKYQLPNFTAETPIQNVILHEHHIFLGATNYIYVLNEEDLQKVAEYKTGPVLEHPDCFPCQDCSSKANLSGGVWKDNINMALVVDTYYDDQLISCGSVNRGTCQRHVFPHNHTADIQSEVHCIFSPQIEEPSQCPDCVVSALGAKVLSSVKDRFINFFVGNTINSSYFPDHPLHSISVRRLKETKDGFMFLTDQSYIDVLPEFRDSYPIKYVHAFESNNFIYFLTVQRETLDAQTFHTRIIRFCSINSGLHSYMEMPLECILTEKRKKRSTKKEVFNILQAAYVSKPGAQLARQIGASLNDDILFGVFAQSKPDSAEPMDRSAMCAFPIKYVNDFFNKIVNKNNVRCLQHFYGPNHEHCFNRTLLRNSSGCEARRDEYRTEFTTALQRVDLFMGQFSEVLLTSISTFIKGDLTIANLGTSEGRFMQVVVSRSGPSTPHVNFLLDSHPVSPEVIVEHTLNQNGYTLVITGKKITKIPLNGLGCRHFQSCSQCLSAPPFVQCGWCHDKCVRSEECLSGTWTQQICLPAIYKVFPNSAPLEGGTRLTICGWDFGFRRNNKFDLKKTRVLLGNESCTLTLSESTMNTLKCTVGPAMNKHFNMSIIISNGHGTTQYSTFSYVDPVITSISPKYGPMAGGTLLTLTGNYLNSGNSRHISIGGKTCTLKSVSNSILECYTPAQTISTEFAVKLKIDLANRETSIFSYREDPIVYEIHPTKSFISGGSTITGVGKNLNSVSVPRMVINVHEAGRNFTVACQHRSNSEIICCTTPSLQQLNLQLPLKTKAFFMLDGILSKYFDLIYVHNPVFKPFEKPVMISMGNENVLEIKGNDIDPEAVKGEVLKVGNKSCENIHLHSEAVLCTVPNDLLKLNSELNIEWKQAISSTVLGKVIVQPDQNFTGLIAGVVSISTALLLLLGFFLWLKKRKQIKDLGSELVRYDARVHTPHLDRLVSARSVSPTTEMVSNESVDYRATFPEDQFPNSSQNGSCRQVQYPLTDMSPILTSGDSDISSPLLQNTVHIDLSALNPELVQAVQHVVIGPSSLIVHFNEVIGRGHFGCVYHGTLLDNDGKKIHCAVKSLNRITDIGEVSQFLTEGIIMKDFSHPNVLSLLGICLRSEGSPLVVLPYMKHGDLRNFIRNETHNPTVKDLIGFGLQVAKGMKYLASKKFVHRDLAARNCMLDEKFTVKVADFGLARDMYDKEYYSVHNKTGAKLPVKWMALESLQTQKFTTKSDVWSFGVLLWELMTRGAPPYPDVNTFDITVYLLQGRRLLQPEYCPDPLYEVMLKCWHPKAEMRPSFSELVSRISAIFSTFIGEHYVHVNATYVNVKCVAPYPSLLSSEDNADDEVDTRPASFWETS
# [2] = biological target: Hepatocyte growth factor receptor (Homo sapiens, UniProt P08581, L1195V); test: Inhibition of phosphorylated MET L1195V mutant (unknown origin) pre-incubated for 30 mins before biotinylated poly(glutamate-alanine-tyrosine) peptide addition and measured after 5 mins by HTRF assay
# Hepatocyte growth factor receptor (Homo sapiens, UniProt P08581, L1195V), sequence (P08581 25-1390 L1195V limits assumed): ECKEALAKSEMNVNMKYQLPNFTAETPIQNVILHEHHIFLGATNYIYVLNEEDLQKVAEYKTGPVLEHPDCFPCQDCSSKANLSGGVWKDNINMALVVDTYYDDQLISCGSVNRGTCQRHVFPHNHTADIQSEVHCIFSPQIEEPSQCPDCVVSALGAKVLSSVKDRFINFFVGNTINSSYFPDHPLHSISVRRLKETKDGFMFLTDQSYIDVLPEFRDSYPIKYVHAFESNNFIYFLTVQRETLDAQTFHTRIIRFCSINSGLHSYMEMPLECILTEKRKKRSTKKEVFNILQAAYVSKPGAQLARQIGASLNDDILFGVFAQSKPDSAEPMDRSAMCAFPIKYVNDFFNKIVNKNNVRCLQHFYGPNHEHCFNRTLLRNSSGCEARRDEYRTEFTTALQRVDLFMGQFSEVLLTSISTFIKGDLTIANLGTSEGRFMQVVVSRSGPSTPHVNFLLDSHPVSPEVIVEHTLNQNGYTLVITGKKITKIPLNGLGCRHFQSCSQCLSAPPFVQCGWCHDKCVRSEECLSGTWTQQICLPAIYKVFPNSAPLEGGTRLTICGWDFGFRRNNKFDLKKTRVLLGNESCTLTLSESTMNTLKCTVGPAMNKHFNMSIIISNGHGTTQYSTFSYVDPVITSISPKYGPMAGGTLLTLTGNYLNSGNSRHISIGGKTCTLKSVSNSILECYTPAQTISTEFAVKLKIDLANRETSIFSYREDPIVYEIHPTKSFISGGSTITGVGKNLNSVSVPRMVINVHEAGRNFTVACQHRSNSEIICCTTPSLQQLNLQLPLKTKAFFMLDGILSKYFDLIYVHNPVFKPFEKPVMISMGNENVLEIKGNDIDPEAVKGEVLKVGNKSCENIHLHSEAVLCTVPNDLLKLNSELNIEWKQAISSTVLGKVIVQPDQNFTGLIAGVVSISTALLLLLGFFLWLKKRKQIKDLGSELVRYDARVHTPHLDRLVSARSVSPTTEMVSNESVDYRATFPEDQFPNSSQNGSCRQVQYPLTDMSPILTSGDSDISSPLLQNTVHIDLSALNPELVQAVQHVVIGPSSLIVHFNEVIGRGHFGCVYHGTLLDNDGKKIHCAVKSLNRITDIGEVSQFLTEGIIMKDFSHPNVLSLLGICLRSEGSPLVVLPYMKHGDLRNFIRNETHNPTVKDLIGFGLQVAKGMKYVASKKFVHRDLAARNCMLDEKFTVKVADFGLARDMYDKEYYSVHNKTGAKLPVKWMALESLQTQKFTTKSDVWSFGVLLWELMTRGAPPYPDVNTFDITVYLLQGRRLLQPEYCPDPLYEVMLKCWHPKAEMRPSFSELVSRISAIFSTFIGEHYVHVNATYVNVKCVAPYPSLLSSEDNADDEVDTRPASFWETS
# [3] = biological target: T1, Hepatocyte growth factor receptor; test: Inhibition of phosphorylated MET in human MKN45 cells assessed as reduction in pMET Y1230/1234/1235 level incubated for 1 hr by ELISA; format: cell-based
# Method in brief: (§1)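 MKN-45 is a MET-amplified human gastric tumour cell line.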
# MKN-45 = test: Antiproliferative activity against human MKN45 cells assessed as reduction in [14C]-thymidine incorporation incubated for 96 hrs by beta counting method; format: functional, cell-based; settings: for IC50: MKN-45, 96 h; method in brief: as §1
# [4] = biological target: Hepatocyte growth factor receptor (Homo sapiens, UniProt P08581, Y1230H); test: Inhibition of phosphorylated MET Y1230H mutant (unknown origin) pre-incubated for 30 mins before biotinylated poly(glutamate-alanine-tyrosine) peptide addition and measured after 5 mins by HTRF assay
# Hepatocyte growth factor receptor (Homo sapiens, UniProt P08581, Y1230H), sequence (P08581 25-1390 Y1230H limits assumed): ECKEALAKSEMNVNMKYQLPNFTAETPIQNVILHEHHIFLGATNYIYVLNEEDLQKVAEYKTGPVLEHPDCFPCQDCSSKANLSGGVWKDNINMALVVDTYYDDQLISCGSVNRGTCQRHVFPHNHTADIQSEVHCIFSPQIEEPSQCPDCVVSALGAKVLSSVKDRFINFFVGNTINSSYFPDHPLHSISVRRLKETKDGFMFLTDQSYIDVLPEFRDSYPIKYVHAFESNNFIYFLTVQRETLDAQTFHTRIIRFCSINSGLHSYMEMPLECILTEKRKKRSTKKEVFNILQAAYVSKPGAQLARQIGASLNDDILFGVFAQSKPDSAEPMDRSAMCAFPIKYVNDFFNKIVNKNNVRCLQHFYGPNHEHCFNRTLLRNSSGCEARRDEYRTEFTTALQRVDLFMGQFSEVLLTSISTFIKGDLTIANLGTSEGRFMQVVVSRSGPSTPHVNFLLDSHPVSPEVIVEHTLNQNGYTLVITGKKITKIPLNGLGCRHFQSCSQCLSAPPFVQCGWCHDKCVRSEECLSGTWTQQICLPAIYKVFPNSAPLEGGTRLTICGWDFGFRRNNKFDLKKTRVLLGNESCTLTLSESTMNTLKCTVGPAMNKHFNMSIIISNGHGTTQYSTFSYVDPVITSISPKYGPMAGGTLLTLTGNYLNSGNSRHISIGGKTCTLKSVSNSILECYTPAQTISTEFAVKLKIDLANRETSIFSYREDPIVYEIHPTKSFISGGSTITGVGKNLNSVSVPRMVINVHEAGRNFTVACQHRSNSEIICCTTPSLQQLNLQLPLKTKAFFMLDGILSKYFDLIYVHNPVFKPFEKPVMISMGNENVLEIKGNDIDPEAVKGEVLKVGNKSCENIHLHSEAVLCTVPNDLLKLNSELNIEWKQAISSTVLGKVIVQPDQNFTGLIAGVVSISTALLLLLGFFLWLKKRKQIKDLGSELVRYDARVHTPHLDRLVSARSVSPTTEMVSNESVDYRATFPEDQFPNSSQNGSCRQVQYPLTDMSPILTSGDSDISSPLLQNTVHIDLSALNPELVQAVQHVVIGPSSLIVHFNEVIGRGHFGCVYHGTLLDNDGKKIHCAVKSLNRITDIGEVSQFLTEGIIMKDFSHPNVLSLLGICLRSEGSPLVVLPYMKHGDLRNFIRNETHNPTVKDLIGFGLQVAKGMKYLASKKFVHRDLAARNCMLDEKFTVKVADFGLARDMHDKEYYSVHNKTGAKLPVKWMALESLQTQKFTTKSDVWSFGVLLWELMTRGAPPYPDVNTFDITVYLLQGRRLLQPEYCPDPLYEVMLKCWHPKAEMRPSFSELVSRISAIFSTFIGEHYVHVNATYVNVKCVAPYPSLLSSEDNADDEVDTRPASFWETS
# [5] = Equilibrium solubility in phosphate buffer in absence of 10% Labrasol at pH 7.4; format: physicochemical
# [6] = Equilibrium solubility in phosphate buffer in presence of 10% Labrasol at pH 7.4; format: physicochemical; settings: phosphate buffer with 10% Labrasol
# Tubulin = test: Binding affinity to tubulin (unknown origin); format: protein-complex assay, Homo sapiens
# [7] = Lipophilicity, log D of the compound by HPLC method; format: physicochemical
# [8] = Genotoxicity in Salmonella typhimurium by Ames test; format: toxicity; settings: salmonella enterica subsp. enterica serovar typhimurium
# [9] = Protein binding in plasma of SCID mouse bearing advanced-stage human Hs746T cells at 20 mg/kg, iv administered as single dose after 24 hrs by liquid chromatography-tandem mass spectrometry; format: ADME, organism-based; settings: read-out: PPB (converted)
# [10] = biological target: Hepatocyte growth factor receptor (Homo sapiens, UniProt P08581, M1250T); test: Inhibition of phosphorylated MET M1250T mutant (unknown origin) pre-incubated for 30 mins before biotinylated poly(glutamate-alanine-tyrosine) peptide addition and measured after 5 mins by HTRF assay
# Mus musculus [11] = test: Inhibition of MET Y1349 phosphorylation in SCID mouse bearing advanced-stage human Hs746T cells at 20 mg/kg, iv administered as single dose after 4 to 48 hrs by using MSD assay; format: functional, organism-based; settings: TDE = time-dependent effect
# Mus musculus [12] = test: Inhibition of MET Y1349 phosphorylation in SCID mouse bearing advanced-stage human Hs746T cells at 20 mg/kg, iv administered as single dose after 4 hrs by using MSD assay; format: functional
# [13] = Drug uptake in tumor of SCID mouse bearing advanced-stage human Hs746T cells at 20 mg/kg, iv administered as single dose after 1 to 72 hrs by liquid chromatography-tandem mass spectrometry; format: ADME, organism-based, Neoplasm; settings: in vivo
# [14] = AUC in SCID mouse bearing advanced-stage human Hs746T cells at 20 mg/kg, iv administered as single dose after 1 to 72 hrs by liquid chromatography-tandem mass spectrometry; format: ADME, organism-based; settings: in vivo
# [15] = Clearance in mouse at 1 mg/kg, iv relative to hepatic blood flow; format: ADME, organism-based; settings: in vivo
# [16] = Drug distribution in rat at 25 mg/kg administered as [14C[-labeled compound through infusion after 1 to 2 hrs; format: ADME, organism-based; settings: in vivo, iv
# [17] = Volume of distribution at steady state in mouse at 1 mg/kg, iv; format: ADME, organism-based; settings: in vivo, read-out: Vdss
# [18] = Volume of distribution at steady state in rat at 5 mg/kg, iv; format: ADME, organism-based; settings: in vivo, read-out: Vdss
# [19] = Terminal half life in mouse at 1 mg/kg, iv […]; format: ADME, organism-based; settings: in vivo, read-out: beta t1/2 (converted)
# [20] = Terminal half life in dog at 3 mg/kg, iv; format: ADME, organism-based, Canis lupus familiaris; settings: in vivo, read-out: beta t1/2 (converted)
# [21] = Volume of distribution at steady state in SCID mouse bearing advanced-stage human Hs746T cells at 20 mg/kg, iv administered as single dose after 1 to 72 hrs by liquid chromatography-tandem mass spectrometry; format: ADME, organism-based; settings: in vivo, read-out: Vdss
# [22] = Blood clearance in advanced solid tumor patient at 50 to 740 mg/m2 during phase-1 trial; format: ADME, tissue-based; settings: human, whole blood
# [23] = Clearance in rat at 5 mg/kg, iv; format: ADME, organism-based; settings: in vivo
# [24] = biological target: T1, Hepatocyte growth factor receptor; test: Binding affinity to MET (unknown origin) by isothermal titration calorimetry
# [25] = Drug uptake in tumor of SCID mouse bearing advanced-stage human Hs746T cells at 20 mg/kg, iv administered as single dose after 24 hrs by liquid chromatography-tandem mass spectrometry; format: ADME, organism-based, Neoplasm; settings: read-out: Drug uptake
# Cytochrome P450 3A4 [26] = biological target: T2, Cytochrome P450 3A4 (Homo sapiens, UniProt P08684); test: Inhibition of human recombinant CYP3A4 co-expressed with human P450 reductase and human b5 reductase assessed as reduction in 7-Hydroxyquinoline production using 7-benzyloxyquinoline as substrate and NADPH incubated for 15 mins by fluorimetry; format: ADME
# T2 sequence (P08684 whole entry): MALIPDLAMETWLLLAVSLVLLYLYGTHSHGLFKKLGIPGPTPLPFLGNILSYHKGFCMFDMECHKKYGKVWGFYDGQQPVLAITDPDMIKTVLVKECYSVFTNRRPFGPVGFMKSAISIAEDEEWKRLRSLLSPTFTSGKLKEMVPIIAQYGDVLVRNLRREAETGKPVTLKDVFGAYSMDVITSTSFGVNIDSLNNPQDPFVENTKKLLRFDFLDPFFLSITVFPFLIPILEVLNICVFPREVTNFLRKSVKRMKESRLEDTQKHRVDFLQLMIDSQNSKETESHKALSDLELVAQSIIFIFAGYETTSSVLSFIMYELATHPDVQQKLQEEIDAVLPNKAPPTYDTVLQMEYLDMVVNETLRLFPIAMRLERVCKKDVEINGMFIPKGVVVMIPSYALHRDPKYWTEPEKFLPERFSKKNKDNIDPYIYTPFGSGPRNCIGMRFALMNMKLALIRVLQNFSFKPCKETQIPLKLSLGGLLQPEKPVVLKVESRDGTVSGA
# [27] = Blood clearance in advanced solid tumor patient at 50 to 740 mg/m2 relative to hepatic blood flow during phase-1 trial; format: ADME, tissue-based; settings: human
# [28] = Clearance in rat at 5 mg/kg, iv relative to hepatic blood flow; format: ADME, organism-based; settings: in vivo
# [29] = Toxicity in advanced solid tumor patient at 50 to 740 mg/m2 during phase-1 trial; settings: human, in vivo
# [30] = Volume of distribution at steady state in dog at 3 mg/kg, iv; format: ADME, organism-based, Canis lupus familiaris; settings: in vivo, read-out: Vdss
# [31] = Clearance in dog at 3 mg/kg, iv; format: ADME, organism-based, Canis lupus familiaris; settings: in vivo
# in vivo = settings: SCID, mouse, tumor/plasma, iv, 20 mg/kg
# Mus musculus [32] = test: Inhibition of MET Y1349 phosphorylation in SCID mouse bearing advanced-stage human Hs746T cells at 20 mg/kg, iv administered as single dose after 48 hrs by using MSD assay; format: functional
# [33] = Terminal half life in rat at 5 mg/kg, iv […]; format: ADME, organism-based; settings: in vivo, read-out: beta t1/2 (converted)
# [34] = Drug distribution in rat tumor at 25 mg/kg administered as [14C[-labeled compound through infusion after 1 to 2 hrs; format: ADME, organism-based, Neoplasm; settings: in vivo, iv
# [35] = Oral bioavailability in mouse; format: ADME, organism-based; settings: in vivo
# [36] = Apparent permeability from apical to basolateral side in human Caco2/TC7 cells at 20 uM by liquid chromatography-tandem mass spectrometry; settings: Caco-2
# [37] = Clearance in dog at 3 mg/kg, iv relative to hepatic blood flow; format: ADME, organism-based, Canis lupus familiaris; settings: in vivo
# [38] = Terminal half life in advanced solid tumor patient at 50 to 740 mg/m2 during phase-1 trial; format: ADME; settings: human, in vivo; read-out: beta t1/2 (converted)
# [39] = Drug metabolism in human hepatic microsomes at 5 uM incubated for 20 mins in presence of NADPH by liquid chromatography-tandem mass spectrometry; format: ADME, Microsome; settings: liver microsomes, read-out: Drug metabolism
# Mus musculus [40] = test: Inhibition of MET Y1349 phosphorylation in SCID mouse bearing advanced-stage human Hs746T cells at 20 mg/kg, iv administered as single dose after 24 hrs by using MSD assay; format: functional
# [41] = Volume of distribution at steady state in advanced solid tumor patient at 50 to 740 mg/m2 during phase-1 trial; format: ADME; settings: human, in vivo; read-out: Vdss
# [42] = Drug level in advanced solid tumor patient at 50 to 740 mg/m2 during phase-1 trial; format: ADME; settings: human, in vivo
# [43] = Clearance in SCID mouse bearing advanced-stage human Hs746T cells at 20 mg/kg, iv administered as single dose after 1 to 72 hrs by liquid chromatography-tandem mass spectrometry; format: ADME, organism-based; settings: in vivo
# [44] = Unbound drug uptake in tumor of SCID mouse bearing advanced-stage human Hs746T cells at 20 mg/kg, iv administered as single dose after 24 hrs by liquid chromatography-tandem mass spectrometry; format: ADME, organism-based, Neoplasm; settings: in vivo
# [45] = Clearance in mouse at 1 mg/kg, iv; format: ADME, organism-based; settings: in vivo
# [46] = biological target: Cyclin-dependent kinase 9 (Homo sapiens, UniProt P50750); test: Inhibition of CDK9 (unknown origin)
# Cyclin-dependent kinase 9, sequence (P50750 whole entry): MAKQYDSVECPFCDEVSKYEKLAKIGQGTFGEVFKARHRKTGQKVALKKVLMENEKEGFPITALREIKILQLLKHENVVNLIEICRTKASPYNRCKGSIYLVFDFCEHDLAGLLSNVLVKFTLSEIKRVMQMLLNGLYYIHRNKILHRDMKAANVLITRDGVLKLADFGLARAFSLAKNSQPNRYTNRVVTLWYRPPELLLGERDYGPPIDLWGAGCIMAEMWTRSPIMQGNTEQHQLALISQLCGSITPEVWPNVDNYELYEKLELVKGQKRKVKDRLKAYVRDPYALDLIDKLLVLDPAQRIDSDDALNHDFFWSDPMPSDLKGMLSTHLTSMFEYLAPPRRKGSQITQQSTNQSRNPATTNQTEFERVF
# Cytochrome P450 3A4 [47] = biological target: T2, Cytochrome P450 3A4; test: Mechanism based time dependent inhibition of human recombinant CYP3A4 co-expressed with human P450 reductase and human b5 reductase assessed as reduction in 7-Hydroxyquinoline production using 7-benzyloxyquinoline as substrate and NADPH measured every 3 mins for 15 mins by fluorimetry; format: ADME; settings: recombinant enzyme, 0.25 h
smiles,measurement,setting,value
COC(=O)Nc1nc2ccc(Sc3nnc4ccc(-c5ccc(F)cc5)nn34)cc2s1,IC50,[1],16 nM
same,IC50,[2],> 10000 nM
same,IC50,[3],22 nM
same,IC50,MKN-45,91 nM
same,IC50,[4],> 10000 nM
same,solubility thermodynamic,[5],< 1 µM
same,solubility thermodynamic,[6],15 µM
same,IC50,Tubulin,> 25000 nM
same,logD,[7],> 4.6
same,Activity,[8],Non-Toxic
O=C(NCCN1CCOCC1)Nc1nc2ccc(Sc3nnc4ccc(-c5ccc(F)cc5)nn34)cc2s1 [SAR-125844],fraction unbound at 24 h,[9],0.0033
same,IC50,[1],4 nM
same,IC50,[10],6 nM
same,inhibition,Mus musculus [11],Tde
same,inhibition in vivo at 20 mg/kg,Mus musculus [12],96%
same,Drug uptake,[13],Active
same,IC50,[2],64 nM
same,AUC,[14],6190 ng·h/mL
same,CL,[15],54%
same,Drug uptake,[16],Active
same,Vd,[17],3.2 L/kg
same,Vd,[18],2.9 L/kg
same,IC50,[3],5 nM
same,half-life,[19],4.8 h
same,IC50,MKN-45,7 nM
same,half-life,[20],3.8 h
same,Vd,[21],4.2 L/kg
same,clearance,[22],565 mL/min and 8.33 mL/min/kg
same,IC50,[4],204 nM
same,solubility thermodynamic,[5],< 1 µM
same,clearance,[23],25 mL/min/kg
same,Kd,[24],0.9 nM
same,concentration at 24 h,[25],300 ng/mL
same,IC50,Cytochrome P450 3A4 [26],> 200000 nM
same,CL,[27],37%
same,CL,[28],36%
same,solubility thermodynamic,[6],500 µM
same,MTD,[29],570 mg/m2
same,Vd,[30],1.3 L/kg
same,clearance,[31],8.33 mL/min/kg
same,Kp,in vivo,8.1
same,inhibition in vivo at 20 mg/kg,Mus musculus [32],61%
same,half-life,[33],3.6 h
same,Drug uptake,[34],Active
same,bioavailability,[35],2%
same,Papp A→B at 20 µM,[36],0.9 ×10⁻⁶ cm/s
same,CL,[37],20%
same,half-life,[38],15.9 h
same,"metabolised at 20 min, 5 µM",[39],23%
same,inhibition in vivo at 20 mg/kg,Mus musculus [40],80%
same,Vd,[41],505 L and 7.2 L/kg
same,logD,[7],4.2
same,Drug uptake,[42],Dose-dependent effect
same,clearance,[43],51.7 mL/min/kg
same,Drug uptake(free),[44],2 nM
same,clearance,[45],46.7 mL/min/kg
COC(=O)Nc1nc2cc(Sc3nnc4ccc(-c5ccc(F)cc5)nn34)ccc2[nH]1,IC50,[1],10 nM
same,inhibition,[3],Active
same,inhibition,MKN-45,Active
same,IC50,[46],> 10000 nM
same,IC50,Tubulin,2000 nM
same,logD,[7],3.8
same,Activity,[8],Toxic
O=C(NCCN1CCOCC1)Nc1nc2ccc(Sc3nnc4ccc(OC5CCCCC5)nn34)cc2s1,IC50,[1],2 nM
same,IC50,[4],252 nM
same,solubility thermodynamic,[5],< 2 µM
same,Kd,[24],0.6 nM
same,IC50,Cytochrome P450 3A4 [26],2700 nM
same,solubility thermodynamic,[6],500 µM
same,INH,Cytochrome P450 3A4 [47],-4.6 %/min
same,bioavailability,[35],17%
same,Papp A→B at 20 µM,[36],9.8 ×10⁻⁶ cm/s
same,"metabolised at 20 min, 5 µM",[39],23%
